A word on the EC50: it is the concentration needed to bring the measured effect to its halfway point. A higher EC50 goes with a less potent agent. Usually IC50 stands for the concentration that gives 50% inhibition. As a reminder, the inhibition is how much of the control response was suppressed.

The record followed here is ChEMBL document CHEMBL1126989, “Synthesis and cytotoxicity of 1,6,7,8-substituted 2-(4'-substituted phenyl)-4-quinolones and related compounds: identification as antimitotic agents interacting with tubulin” (J Med Chem, 1993).

Values after ≈ are worked out from the molar mass of the structure shown.

Assay [1] concerns A549. Kind of assay: Cytotoxicity in vitro expressed as 50% reduction in cell number after a 3-day incubation, in human lung carcinoma A-549 cell line. The format is functional, cell-based. The note with it: A549, 72 h. The gist of the method:
(§1)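 Cell lines adapted to antibiotic-free RPMI-1640 with 10% fetal calf serum; ca. 1×10^5 cells per well, overnight stabilization, then serial dilutions added, quadruplicate per concentration; medium-only controls. After 3-4 days, MTT added and incubated overnight; formazan dissolved in DMSO, absorbance at 570 nm. EC50 calculated from two data points bracketing 50% growth inhibition. Actinomycin as positive control.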

For assay [2], the system named is COLO 205. The assay is described as follows: Inhibition of in vitro cell growth which reduces cell growth to 50% of level at start of experiment in colon COLO-205 cell line. Format: functional, Homo sapiens. The gist of the method:
(§2)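 NCI in vitro disease-oriented screen across about 60 human tumour cell lines. The value is the LC50-type level: the drug concentration that cuts cell number to 50% of the count at the start of the experiment. Values are averages of 2 assays.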

In assay [3] the test system is COLO 205. The assay is described as follows: Inhibition of in vitro cell growth which reduces cell growth to level at start of experiment in colon COLO-205 cell line. Format: functional, Homo sapiens.
The subject of assay [4] is HCC 2998. The assay is described as follows: Inhibition of in vitro cell growth which reduces cell growth to level at start of experiment in colon HCC2998 cell line. The format is functional, Homo sapiens.
In assay [5] the test system is HCC 2998. The assay is described as follows: Inhibition of in vitro cell growth which reduces cell growth to 50% of level at start of experiment in colon HCC2998 cell line. The format is functional, Homo sapiens. The gist of the method: as §2
Assay [6] deals with HT-29. The assay is described as follows: Inhibition of in vitro cell growth which reduces cell growth to 50% of level at start of experiment in colon HT-29 cell line. Format: functional, Homo sapiens. The gist of the method: as §2
In assay [7] the test system is L1210 (1565). Kind of assay: Cytotoxicity in vitro expressed as 50% reduction in cell number after a 3-day incubation, in murine leukemia L-1210 cell line. The note with it: Mus musculus, 72 h. Format: functional, cell-based. In outline:
as §1

The test system of assay [8] is KB. The assay is described as follows: Cytotoxicity in vitro expressed as 50% reduction in cell number after a 3-day incubation, in human epidermoid carcinoma KB cell line. Format: functional, cell-based. The note with it: 72 h. In outline: as §1
Assay [9] has as its system KM-20L2. Kind of assay: (§3) Inhibition of in vitro cell growth which reduces cell growth to 50% of level at start of experiment in colon KM-20L2 cell line. The format is functional, Homo sapiens. The gist of the method:
as §2

In assay [10] the test system is KM-20L2. Kind of assay: (§4) Inhibition of in vitro cell growth which reduces cell growth to level at start of experiment in colon KM-20L2 cell line. The format is functional, Homo sapiens.
Assay [11] deals with P388. The assay is described as follows: Cytotoxicity in vitro expressed as 50% reduction in cell number after a 3-day incubation, in murine leukemia P-388 cell line. Format: functional, cell-based. The note with it: Mus musculus, P388, 72 h. In outline:
as §1

In assay [12] the test system is RPMI-7951. The assay is described as follows: Cytotoxicity in vitro expressed as 50% reduction in cell number after a 3-day incubation, in human melanoma RPMI-7951 cell line. The format is functional, cell-based. The conditions noted are these: RPMI-7951, 72 h. The gist of the method: as §1
Assay [13] deals with SF-539. Kind of assay: Inhibition of in vitro cell growth which reduces cell growth to level at start of experiment in CNS SF-539 cell line. The format is functional, Homo sapiens.
Assay [14] relates to SF-539. Kind of assay: Inhibition of in vitro cell growth which reduces cell growth to 50% of level at start of experiment in CNS SF-539 cell line. Format: functional, Homo sapiens. In outline:
as §2

For assay [15], the target named is Tubulin beta chain (Bos taurus, UniProt Q6B856). Kind of assay: Inhibition of tubulin polymerization. Format: functional. In outline:
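Bovine brain tubulin 1.0 mg/mL (10 μM) with 1.0 M repurified monosodium glutamate, 1.0 mM MgCl2, 4% DMSO and drug; preincubated 15 min at 37 °C, chilled, GTP added; turbidity at 350 nm after jump from 0 to 37 °C, followed 20 min.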

Assay [16] addresses T1, Tubulin (Bos taurus) (UniProt Q6B856+Q862L2+Q862F3). Kind of assay: Percentage inhibition of colchicine binding(10:1 ratio of inhibitor: colchicine). Format: protein assay. The conditions noted are these: concentration not given here.
Assay [17] addresses T1, Tubulin (Bos taurus). Kind of assay: Percentage inhibition of colchicine binding(1:1 ratio of inhibitor: colchicine). The format is protein assay. The conditions noted are these: concentration not given here.
For assay [18], the system named is HCT-8. Kind of assay: Cytotoxicity in vitro expressed as 50% reduction in cell number after a 3-day incubation, in human ileocecal carcinoma HCT-8 cell line. The conditions noted are these: HCT-8, 72 h. The format is functional, cell-based. In outline: as §1
The subject of assay [19] is HT-29. The assay is described as follows: Inhibition of in vitro cell growth which reduces cell growth to level at start of experiment in colon HT-29 cell line. Format: functional, Homo sapiens.
Assay [20] in a line: Percentage inhibition of colchicine binding(1: 1 ratio of inhibitor: colchicine). Format: functional. The conditions noted are these: concentration not given here.
Assay [21] deals with COLO 205. The assay is described as follows: Inhibition of in vitro cell growth which reduces cell growth to 50% of level at start of experiment in colon COLO-205 cell line (<-4 in one experiment, >-4 in other experiment). The format is functional, Homo sapiens. The gist of the method:
as §2

Assay [22] has as its system SF-539. The assay is described as follows: Inhibition of in vitro cell growth which reduces cell growth to 50% of level at start of experiment in CNS SF-539 cell line(<-4 in one experiment, >-4 in other experiment). Format: functional, Homo sapiens. In outline: as §2
A short description of assay [23]: as §3. The format is functional, Homo sapiens. In outline:
as §2

A short description of assay [24]: as §4. The format is functional, Homo sapiens.
For assay [25], the target named is T1, Tubulin (Bos taurus). Kind of assay: Percentage inhibition of colchicine binding by derivatives of 2-phenyl-4-quinolone at the ratio of 10:1. Format: protein assay. The note with it: concentration not given here.
Assay [26] has as its target T1, Tubulin (Bos taurus). Kind of assay: Percentage inhibition of colchicine binding by derivatives of 2-phenyl-4-quinolone at the ratio of 1:1. The format is protein assay. The note with it: concentration not given here.

Chain of Tubulin beta chain (Q6B856 whole entry): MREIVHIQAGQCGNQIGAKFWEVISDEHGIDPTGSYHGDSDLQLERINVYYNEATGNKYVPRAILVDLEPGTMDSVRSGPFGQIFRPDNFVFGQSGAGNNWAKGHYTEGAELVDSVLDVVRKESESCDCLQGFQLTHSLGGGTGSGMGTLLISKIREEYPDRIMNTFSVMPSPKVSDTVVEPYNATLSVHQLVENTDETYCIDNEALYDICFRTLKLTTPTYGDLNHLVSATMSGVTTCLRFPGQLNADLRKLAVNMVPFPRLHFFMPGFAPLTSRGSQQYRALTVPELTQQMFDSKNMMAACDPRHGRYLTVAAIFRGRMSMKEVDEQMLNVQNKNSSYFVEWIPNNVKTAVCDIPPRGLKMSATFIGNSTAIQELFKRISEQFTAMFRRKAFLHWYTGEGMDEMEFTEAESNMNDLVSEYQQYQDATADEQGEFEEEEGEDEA

With `COc1ccc2nc(-c3ccccc3)cc(O)c2c1`, the EC50 in [1] came out at 0.19 µg/mL (≈ 0.756 µM); in [7] it was 0.06 µg/mL (≈ 0.239 µM); in assay [8], 0.08 µg/mL (≈ 0.318 µM); in [11], 0.33 µg/mL (≈ 1.31 µM); in assay [12] it was 0.36 µg/mL (≈ 1.43 µM); in [18], 1 µg/mL (≈ 3.98 µM). Moreover, the LC50 is -4.4 in assay [2]; greater than -4 in assay [5]; greater than -4 in assay [6]; -4.6 in [9]; -4.4 in assay [14]. Besides, the TGI was -6.1 in assay [3]; -6.2 in assay [4]; -5.9 in assay [10]; -6.2 in assay [13]; -6.1 in assay [19]. In assay [15], this molecule registered an IC50 of 2.7 µM. The results for the inhibition in assay [16] and in [17] were 53% and 8%, respectively.
With `COc1ccc(/C=C\c2cc(OC)c(OC)c(OC)c2)cc1O`, the inhibition in [20] turned out to be 97%.
As for `Oc1cc(-c2ccccc2)nc2cc(F)ccc12`, the EC50 was 0.96 µg/mL (≈ 4.01 µM) in [1]; 0.16 µg/mL (≈ 0.669 µM) in assay [7]; less than 0.1 µg/mL in [8]; 0.29 µg/mL (≈ 1.21 µM) in assay [11]; 0.37 µg/mL (≈ 1.55 µM) in [12]; 3.45 µg/mL (≈ 14.4 µM) in assay [18]. Also, the LC50 in assay [21] is listed as -4; in assay [5] it was greater than -4; in [6], greater than -4; in [9] it was -5.6; in assay [22], greater than -4. For the same molecule, the TGI was -6.1 in assay [3]; -5.6 in assay [4]; -6.3 in assay [10]; -6 in assay [13]; -5.6 in [19]. Also, the half-maximal inhibitory concentration (IC50) in [15] is 3.7 µM. Also, the inhibition in assay [16] is 34%; in [17], 7%.
Turning to `Oc1cc(-c2ccccc2)nc2ccc(Cl)cc12`, the EC50 was 0.51 µg/mL (≈ 1.99 µM) in [1]; 0.5 µg/mL (≈ 1.96 µM) in assay [7]; 0.49 µg/mL (≈ 1.92 µM) in assay [8]; 0.84 µg/mL (≈ 3.29 µM) in assay [11]; 0.64 µg/mL (≈ 2.5 µM) in [12]; 0.7 µg/mL (≈ 2.74 µM) in assay [18]. In addition, the LC50 in [2] is listed as -4; in assay [5], greater than -5; in assay [6], greater than -4; in assay [23], -4; in assay [14], greater than -4. Further, the TGI in [3] was -5.6; in assay [4], -5; in assay [24] it was -5.4; in assay [13] it was -5.4; in assay [19] it was -4.9. In [15], this molecule returned an IC50 of 3.2 µM. The inhibition in assay [25] stood at 21%; in assay [26] it was 6%.
